Data from ChEMBL document CHEMBL3091285, “Cytotoxic compounds from invasive giant salvinia (Salvinia molesta) against human tumor cells” (Bioorg Med Chem Lett, 2013).

What was measured:
[1] = Cytotoxicity against human MRC5 cells assessed as growth inhibition by WST-8 assay; type: cell-based
[2] = Cytotoxicity against human BxPC3 cells assessed as growth inhibition by WST-8 assay; type: functional; conditions: BXPC-3
[3] = Cytotoxicity against human PANC1 cells assessed as growth inhibition by WST-8 assay; type: functional; conditions: PANC-1
HL-60 = experiment: Cytotoxicity against human HL60 cells assessed as growth inhibition by WST-8 assay; type: functional
PC-3 = experiment: Cytotoxicity against human PC3 cells assessed as growth inhibition by WST-8 assay; type: functional
A549 = experiment: Cytotoxicity against human A549 cells assessed as growth inhibition by WST-8 assay; type: functional
BXPC-3 = experiment: Antiproliferative activity against human BxPC3 cells after 12 to 48 hrs by CCK-8 assay; type: functional, cell-based
Procedure, shortened: (§1)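 Pancreatic cancer cells (PANC-1, BxPC-3) exposed to test compound at 0 (control), 5, 10, 20, 40, 60, 80 or 100 uM, with concentration levels differing between compounds. Proliferation followed over incubation time, with viable cell number (x1,000) plotted against hours to assess dose-dependent suppression.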

PANC-1 = experiment: Antiproliferative activity against human PANC1 cells after 12 to 48 hrs by CCK-8 assay; type: functional, cell-based; procedure, shortened: as §1
MDA-MB-231 = experiment: Cytotoxicity against human MDA-MB-231 cells assessed as growth inhibition by WST-8 assay; type: functional

Question: What does the source list for `CC(C)c1cc2c(cc1O)[C@@]1(C)CCCC(C)(C)[C@@H]1CC2` [FERRUGINOL]?
Answer: GI50 [1]: 40 µM; GI50 [2]: 21.1 µM; GI50 [3]: 41.1 µM; GI50 (HL-60): 27.3 µM; GI50 (PC-3): 56.5 µM; GI50 (A549): 30.7 µM

Question: With `CC(C)c1cc(C=O)c([C@@]2(C)CCCC(C)(C)[C@@H]2C=O)cc1O` as the compound, how does the GI50 (A549) read?
Answer: The GI50 was 93.8 µM.

Question: With `CC(C)c1cc2c(cc1O)[C@@]1(C)CCCC(C)(C)[C@@H]1CC2=O` [SUGIOL] as the compound, how does the GI50 [1] read?
Answer: Its GI50 is > 100 µM.

Question: What about the GI50 [2] of the same compound?
Answer: Its GI50 is 36.1 µM.

Question: What about the GI50 [3] of the same compound?
Answer: The GI50 was 87.9 µM.

Question: What about the GI50 (HL-60) of the same compound?
Answer: The GI50 was 68.6 µM.

Question: And the GI50 (PC-3)?
Answer: The GI50 was > 100 µM.

Question: And the GI50 (A549)?
Answer: The GI50 was 79.8 µM.

Question: For `CO[C@H]1c2cc(C(C)C)c(O)c(O)c2[C@@]23CCCC(C)(C)[C@@H]2[C@@H]1OC3=O`, which GI50 (A549) is on record?
Answer: Its GI50 is 86.5 µM.

Question: With `COc1cc2c(cc1C(C)C)C(=O)C(O)=C1C(C)(C)CCC[C@@]12C` as the compound, how does the GI50 (A549) read?
Answer: The GI50 was 21.2 µM.

Question: With `CC(C)c1cc2ccc3c(c2cc1O)CCCC3(C)C` as the compound, how does the GI50 [1] read?
Answer: Its GI50 is 55.4 µM.

Question: What about the GI50 [2] of the same compound?
Answer: Its GI50 is 36.4 µM.

Question: What about the GI50 [3] of the same compound?
Answer: The GI50 was 37.5 µM.

Question: And the GI50 (HL-60)?
Answer: The GI50 was 50 µM.

Question: What about the GI50 (PC-3) of the same compound?
Answer: Its GI50 is 43.6 µM.

Question: And the GI50 (A549)?
Answer: The GI50 was 42.2 µM.

Question: For `CC(C)c1cc2c(cc1O)[C@@]1(C)CCCC(C)(C)[C@@H]1CC2O` (some centres not stated), which GI50 [1] is on record?
Answer: The GI50 was 70.5 µM.

Question: And the GI50 [2]?
Answer: The GI50 was 74.7 µM.

Question: And the GI50 [3]?
Answer: Its GI50 is 78.2 µM.

Question: What about the GI50 (HL-60) of the same compound?
Answer: Its GI50 is 75.2 µM.

Question: And the GI50 (PC-3)?
Answer: The GI50 was 85.6 µM.

Question: What about the GI50 (A549) of the same compound?
Answer: The GI50 was 75.1 µM.

Question: With `CC(C)c1cc2c(cc1O)[C@@]1(C)CCCC(C)(C)[C@@H]1C=C2` as the compound, how does the GI50 [1] read?
Answer: Its GI50 is 59.2 µM.

Question: What about the GI50 [2] of the same compound?
Answer: The GI50 was 37.5 µM.

Question: What about the GI50 [3] of the same compound?
Answer: Its GI50 is 46.7 µM.

Question: What about the GI50 (HL-60) of the same compound?
Answer: Its GI50 is 66.5 µM.

Question: What about the GI50 (PC-3) of the same compound?
Answer: Its GI50 is 58.1 µM.

Question: What about the GI50 (A549) of the same compound?
Answer: Its GI50 is 53.8 µM.

Question: Which GI50 [1] does the source give for `CC(C)c1cc2c(c(O)c1O)[C@@]1(C)CCCC(C)(C)[C@@H]1CC2=O` [DEMETHYLCRYPTOJAPONOL] here?
Answer: Its GI50 is 40.2 µM.

Question: And the GI50 [2]?
Answer: The GI50 was 45 µM.

Question: And the GI50 [3]?
Answer: Its GI50 is 43.1 µM.

Question: What about the GI50 (HL-60) of the same compound?
Answer: Its GI50 is 35.3 µM.

Question: And the GI50 (PC-3)?
Answer: The GI50 was 41 µM.

Question: What about the GI50 (A549) of the same compound?
Answer: Its GI50 is 35 µM.

Question: With `CC(C)C1=C(O)C(=O)C2=C(C=C[C@H]3C(C)(C)CCC[C@]23C)C1=O` as the compound, how does the GI50 [1] read?
Answer: Its GI50 is 40.2 µM.

Question: What about the GI50 [2] of the same compound?
Answer: Its GI50 is 41.7 µM.

Question: What about the GI50 [3] of the same compound?
Answer: The GI50 was 51.3 µM.

Question: And the GI50 (HL-60)?
Answer: Its GI50 is 30 µM.

Question: And the GI50 (PC-3)?
Answer: Its GI50 is 46.3 µM.

Question: What about the GI50 (A549) of the same compound?
Answer: The GI50 was 48 µM.

Question: Which results are given for `CC(C)c1cc2c(cc1O)[C@@]1(C)CCCC(C)(C)[C@@H]1C[C@H]2CC1=CCC(O)(C(C)C)CC1` (some centres not stated)?
Answer: inhibition (BXPC-3): Dose-dependent effect; inhibition (PANC-1): Dose-dependent effect; GI50 [1]: 58.4 µM; GI50 (MDA-MB-231): 75 µM; GI50 [2]: 87.3 µM; GI50 [3]: 60.4 µM; GI50 (HL-60): 48.1 µM; GI50 (PC-3): 54.2 µM; GI50 (A549): 62.9 µM

Question: For `CC(C)C1=Cc2ccc3c(c2C(=O)C1=O)C(=O)CCC3(C)C`, which GI50 [1] is on record?
Answer: Its GI50 is 20.4 µM.

Question: And the GI50 [2]?
Answer: The GI50 was 20.5 µM.

Question: What about the GI50 [3] of the same compound?
Answer: Its GI50 is 32.1 µM.

Question: What about the GI50 (HL-60) of the same compound?
Answer: The GI50 was 23.3 µM.

Question: What about the GI50 (PC-3) of the same compound?
Answer: The GI50 was 19 µM.

Question: And the GI50 (A549)?
Answer: Its GI50 is 24.9 µM.

Question: Which results are given for `CC(C)c1ccc2c3c(ccc2c1)C(C)(C)CCC3`?
Answer: GI50 [1]: > 100 µM; GI50 [2]: > 100 µM; GI50 [3]: > 100 µM; GI50 (HL-60): > 100 µM; GI50 (PC-3): > 100 µM; GI50 (A549): > 100 µM

Question: Which GI50 [1] does the source give for `CC(C)C1=C(O)C(=O)C2=C(CC[C@H]3C(C)(C)CCC[C@]23C)C1=O` [ROYLEANONE] here?
Answer: Its GI50 is 45.7 µM.

Question: What about the GI50 [2] of the same compound?
Answer: Its GI50 is 51 µM.

Question: What about the GI50 [3] of the same compound?
Answer: The GI50 was 52.6 µM.

Question: What about the GI50 (HL-60) of the same compound?
Answer: The GI50 was 36.3 µM.

Question: And the GI50 (PC-3)?
Answer: Its GI50 is 27.1 µM.

Question: What about the GI50 (A549) of the same compound?
Answer: Its GI50 is 30.1 µM.

Question: What does the source list for `CC(C)c1cc2c(cc1O)[C@@]1(C)CCCC(C)(C)C1=C(O)C2=O`?
Answer: inhibition (BXPC-3): Dose-dependent effect; inhibition (PANC-1): Dose-dependent effect; GI50 [1]: 20 µM; GI50 [2]: 25 µM; GI50 [3]: 23.1 µM; GI50 (HL-60): 11.5 µM; GI50 (PC-3): 13.2 µM; GI50 (A549): 11.1 µM

Question: For `CC(C)c1cc2c(c(O)c1O)[C@@]1(C)CCCC(C)(C)C1=C(O)C2=O` [14-DEOXYCOLEON U], which GI50 [1] is on record?
Answer: The GI50 was 24.8 µM.

Question: What about the GI50 (MDA-MB-231) of the same compound?
Answer: Its GI50 is > 100 µM.

Question: What about the GI50 [2] of the same compound?
Answer: Its GI50 is 37.3 µM.

Question: And the GI50 [3]?
Answer: The GI50 was 22.6 µM.

Question: And the GI50 (HL-60)?
Answer: The GI50 was 13.3 µM.

Question: And the GI50 (PC-3)?
Answer: Its GI50 is 8.39 µM.

Question: And the GI50 (A549)?
Answer: Its GI50 is 9.1 µM.

Question: What does the source list for `CC(C)c1cc2c(cc1O)[C@@]1(C)CCCC(C)(C)C1=CC2=O`?
Answer: GI50 [2]: > 100 µM; GI50 [3]: > 100 µM; GI50 (HL-60): 92.8 µM; GI50 (PC-3): > 100 µM; GI50 (A549): 84.5 µM
